The source made the active and inactive calls. The calls are words filed in the database; no cut-off is given here.

Data on three molecules can be found in ChEMBL document CHEMBL1165920, “Structural determinants for the inhibitory ligands of orotidine-5'-monophosphate decarboxylase” (Bioorg Med Chem, 2010).

Experiment [1] can be described thus: Inhibition of Helicobacter pylori uridine 5'-monophosphate synthase after overnight incubation at room temperature by VP-ITC microcalorimetry. A digest of the protocol: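 Reversible inhibition measured by ITC with Hp ODCase (final 60 nM) and 20 µM OMP substrate. Assay buffer was degassed 50 mM Tris pH 7.5 with 1 mM DTT. Inhibitor series were 0.25–1.5 µM or 0.25–2.5 mM. Ki was fitted as competitive from Ki(app) = Ki(1+[S]/KM).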

Experiment [2] addresses Orotidine 5'-phosphate decarboxylase (Methanobacterium thermoautotrophicum) (UniProt O26232). Description: Competitive inhibition of Methanothermobacter thermautotrophicus uridine 5'-monophosphate synthase after overnight incubation at room temperature by Lineweaver-Burke plot analysis. A digest of the protocol:
(§1)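 Isothermal titration calorimetry with Mt ODCase (final 20 nM). Enzyme stock was kept in 50 mM Tris pH 7.5, 20 mM DTT, 40 mM NaCl overnight at rt. Assay buffer was degassed 50 mM Tris pH 7.5 with 1 mM DTT. Run at 55 °C, started by injecting 5 mM OMP in 50 mM Tris. Inhibitor series spanned 5–40 µM or 0.5–5 mM. Competitive Ki was derived from Ki(app) = Ki(1+[S]/KM).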

The target in experiment [3] is Orotidine 5'-phosphate decarboxylase (Methanobacterium thermoautotrophicum, UniProt O26232). Description: Inhibition of Methanothermobacter thermautotrophicus uridine 5'-monophosphate synthase after overnight incubation at room temperature by VP-ITC microcalorimetry. A digest of the protocol:
as §1

Experiment [4] has as its target T1, Orotidine 5'-phosphate decarboxylase (Saccharomyces cerevisiae S288c, UniProt P03962).
T1 sequence (P03962 whole entry): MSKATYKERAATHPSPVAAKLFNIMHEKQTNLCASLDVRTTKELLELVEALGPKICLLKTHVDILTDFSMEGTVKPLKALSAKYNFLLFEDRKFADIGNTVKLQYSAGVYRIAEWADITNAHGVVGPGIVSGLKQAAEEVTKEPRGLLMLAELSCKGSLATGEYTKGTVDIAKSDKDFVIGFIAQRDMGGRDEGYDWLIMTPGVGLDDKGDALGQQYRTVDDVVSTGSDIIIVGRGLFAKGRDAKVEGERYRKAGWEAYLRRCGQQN
Description: Inhibition of Saccharomyces cerevisiae uridine 5'-monophosphate synthase after overnight incubation at room temperature by VP-ITC microcalorimetry.

Experiment [5] concerns the target T1, Orotidine 5'-phosphate decarboxylase. The experiment in a line: Inhibition of Saccharomyces cerevisiae uridine 5'-monophosphate synthase.
For experiment [6], the target named is T2, Orotidine phosphate decarboxylase (Plasmodium falciparum) (UniProt Q8T6J6).
T2 sequence (whole entry): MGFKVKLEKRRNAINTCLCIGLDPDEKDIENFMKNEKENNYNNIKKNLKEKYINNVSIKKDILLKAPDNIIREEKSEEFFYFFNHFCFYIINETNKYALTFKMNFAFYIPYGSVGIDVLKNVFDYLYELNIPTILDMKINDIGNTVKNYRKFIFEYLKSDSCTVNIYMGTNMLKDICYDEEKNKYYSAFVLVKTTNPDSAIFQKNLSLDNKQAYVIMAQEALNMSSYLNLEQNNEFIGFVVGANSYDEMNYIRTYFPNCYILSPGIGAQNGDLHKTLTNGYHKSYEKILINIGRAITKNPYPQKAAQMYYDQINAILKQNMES
The following applies: 0.5 to 5 mM.

Chain of Orotidine 5'-phosphate decarboxylase (Methanobacterium thermoautotrophicum) (O26232 whole entry, looked up): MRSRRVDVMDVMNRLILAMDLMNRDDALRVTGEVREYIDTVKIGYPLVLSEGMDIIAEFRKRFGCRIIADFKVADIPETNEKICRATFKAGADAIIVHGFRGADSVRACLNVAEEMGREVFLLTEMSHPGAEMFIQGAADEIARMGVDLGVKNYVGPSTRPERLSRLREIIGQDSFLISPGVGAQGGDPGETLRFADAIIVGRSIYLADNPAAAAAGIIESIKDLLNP
Chain of Orotidine 5'-phosphate decarboxylase (Methanobacterium thermoautotrophicum, UniProt O26232) (O26232 whole entry): as the sequence (O26232 whole entry, looked up) above

By Ki is commonly meant the equilibrium dissociation constant of an inhibitor or competing ligand from its target. Read a low Ki as higher affinity. In the case of `NC(=O)c1[nH]nc([C@@H]2O[C@H](COP(=O)(O)O)[C@@H](O)[C@H]2O)c1O`, the figures for the Ki in experiment [1], in experiment [3] and in experiment [4] were 130 nM, 6200 nM and 5 nM, respectively. In experiment [2], the inhibition entry was “Active”.

For the molecule `O=c1cc(O)n([C@@H]2O[C@H](COP(=O)(O)O)[C@@H](O)[C@H]2O)c(=O)[nH]1`, the Ki was 0.009 nM in experiment [4] and 0.0088 nM in experiment [5].

For `N#Cc1cc(=O)[nH]c(=O)n1[C@@H]1O[C@H](COP(=O)(O)O)[C@@H](O)[C@H]1O`, the inhibition entry in experiment [6] was “Active”.
